Measurements taken from ChEMBL document CHEMBL1146216, “Synthesis and biological activity of a gemcitabine phosphoramidate prodrug” (J Med Chem, 2007).

What was measured:
M14 = experiment: Growth inhibition of M14 cells; format: functional; conditions: Homo sapiens
NCI-H522 = experiment: Growth inhibition of NCI-H522 cells; format: functional; conditions: Homo sapiens
NCI-H322M = experiment: Growth inhibition of NCI-H322M cells; format: functional; conditions: Homo sapiens
SK-MEL-28 = experiment: Growth inhibition of SK-MEL-28 cells; format: functional; conditions: Homo sapiens
786-0 = experiment: Growth inhibition in 786-0 cells; format: functional; conditions: Homo sapiens
OVCAR-8 = experiment: Growth inhibition of OVCAR8 cells; format: functional; conditions: Homo sapiens
A549 [1] = experiment: Growth inhibition in A549 cells; format: functional; conditions: Homo sapiens
[2] = Ratio of growth inhibition of H292 cells by drug to 2'-2'-difluorodeoxycytidine; format: functional, Homo sapiens
CCRF-CEM [3] = experiment: Growth inhibition of dCK deficient CEM cells by MTT assay in presence of dipyridamole; conditions: Homo sapiens
MDA-MB-435 = experiment: Growth inhibition of MDA-MB-435 cells; format: functional; conditions: Homo sapiens
HCT-116 = experiment: Growth inhibition in HCT116 cells; format: functional; conditions: Homo sapiens
NCI-H460 [4] = experiment: Growth inhibition of NCI-H460 cells; format: functional; conditions: Homo sapiens
CCRF-CEM [5] = experiment: Ratio of growth inhibition of CEM cells by drug to 2'-2'-difluorodeoxycytidine; format: functional, Homo sapiens
PC-3 = experiment: Growth inhibition of PC3 cells; format: functional; conditions: Homo sapiens
MCF7 = experiment: Growth inhibition of MCF7 cells; format: functional; conditions: Homo sapiens
A549 [6] = experiment: Growth inhibition of A549 cells by SRB assay; format: functional, cell-based; conditions: Homo sapiens
Outline: (§1)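 Cells seeded at 5000/well and exposed to a range of drug concentrations for 72 h at 37 °C, 5% CO2, then read by SRB. A2780 and its dCK-deficient variant AG6000 were grown in DMEM; A549, H292 and H460 in RPMI; both media had 10% FCS and 20 mM HEPES. OD was read at 540 or 492 nm. Relative growth = (ODtreated − ODzero)/(ODcontrol − ODzero) × 100%, with ODzero taken at drug addition.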

[7] = Growth inhibition of AG6000 cells by SRB assay; format: functional, cell-based; conditions: Homo sapiens; outline: as §1
MDA-MB-231 = experiment: Growth inhibition of MDA-MB-231 cells; format: functional; conditions: Homo sapiens
SNB-75 = experiment: Growth inhibition of SNB75 cells; format: functional; conditions: Homo sapiens
SF-539 = experiment: Growth inhibition of SF539 cells; format: functional; conditions: Homo sapiens
KM12 = experiment: Growth inhibition of KM12 cells; format: functional; conditions: Homo sapiens
OVCAR-3 = experiment: Growth inhibition of OVCAR-3 cells; format: functional; conditions: Homo sapiens
CAKI-1 = experiment: Growth inhibition in CAKI1 cells; format: functional; conditions: Homo sapiens
NCI-H460 [8] = experiment: Growth inhibition of H460 cells by SRB assay in presence of dipyridamole; format: functional, cell-based; conditions: Homo sapiens
Outline: (§2)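 SRB growth assay run with the nucleoside transport inhibitor dipyridamole at 1 µM final. Cells were seeded at 5000/well and exposed to a range of drug concentrations for 72 h at 37 °C, 5% CO2. Media: DMEM for A2780 and the dCK-deficient AG6000; RPMI for A549, H292 and H460; each with 10% FCS and 20 mM HEPES. Relative growth was calculated against ODzero and untreated controls.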

U-251 = experiment: Growth inhibition of U251 cells; format: functional; conditions: Homo sapiens
SNB-19 = experiment: Growth inhibition of SNB19 cells; format: functional; conditions: Homo sapiens
HT-29 = experiment: Growth inhibition in HT29 cells; format: functional; conditions: Homo sapiens
CCRF-CEM [9] = experiment: Growth inhibition of dCK deficient CEM cells by MTT assay; conditions: Homo sapiens
SF-268 = experiment: Growth inhibition of SF268 cells; format: functional; conditions: Homo sapiens
BT-549 = experiment: Growth inhibition in BT549 cells; format: functional; conditions: Homo sapiens
SW1573 [10] = experiment: Growth inhibition of SW1573 cells by SRB assay in presence of dipyridamole; format: functional, cell-based; conditions: Homo sapiens
Outline: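 SW1573 cells cultured in DMEM, 10% FCS, 20 mM HEPES, 37 °C, 5% CO2. Plated at 5000 cells/well and given graded drug concentrations with the nucleoside transport inhibitor dipyridamole at 1 µM final, for 72 h. SRB read-out at OD 540 or 492 nm. Growth is expressed relative to time-zero and untreated wells.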

DU-145 = experiment: Growth inhibition in DU145 cells; format: functional; conditions: Homo sapiens
A549 [11] = experiment: Ratio of growth inhibition of A549 cells by drug to 2'-2'-difluorodeoxycytidine; format: functional, Homo sapiens
COLO 205 = experiment: Growth inhibition in COLO 205 cells; format: functional; conditions: Homo sapiens
A2780 [12] = experiment: Ratio of growth inhibition of A2780 cells by drug to 2'-2'-difluorodeoxycytidine; format: functional, Homo sapiens
UACC-62 = experiment: Growth inhibition of UACC62 cells; format: functional; conditions: Homo sapiens
SK-MEL-5 = experiment: Growth inhibition of SK-MEL-5 cells; format: functional; conditions: Homo sapiens
[13] = Growth inhibition of AG6000 cells by SRB assay in presence of dipyridamole; format: functional, cell-based; conditions: Homo sapiens; outline: as §2
SN12C = experiment: Growth inhibition of SN12C cells; format: functional; conditions: Homo sapiens
SK-MEL-2 = experiment: Growth inhibition of SK-MEL-2 cells; format: functional; conditions: Homo sapiens
SK-OV-3 = experiment: Growth inhibition of SKOV3 cells; format: functional; conditions: Homo sapiens
SF-295 = experiment: Growth inhibition of SF295 cells; format: functional; conditions: Homo sapiens
HOP-92 = experiment: Growth inhibition in HOP92 cells; format: functional; conditions: Homo sapiens
OVCAR-5 = experiment: Growth inhibition of OVCAR5 cells; format: functional; conditions: Homo sapiens
SW1573 [14] = experiment: Ratio of growth inhibition of SW1573 cells by drug to 2'-2'-difluorodeoxycytidine; format: functional, Homo sapiens
UACC-257 = experiment: Growth inhibition of UACC257 cells; format: functional; conditions: Homo sapiens
[15] = Growth inhibition in HS 578T cells; format: functional; conditions: Homo sapiens
NCI-H460 [16] = experiment: Ratio of growth inhibition of H460 cells by drug to 2'-2'-difluorodeoxycytidine; format: functional, Homo sapiens
K562 = experiment: Growth inhibition of K562 cells; format: functional; conditions: Homo sapiens
CCRF-CEM [17] = experiment: Growth inhibition of CEM cells by MTT assay; conditions: Homo sapiens
SW-620 = experiment: Growth inhibition of SW620 cells; format: functional; conditions: Homo sapiens
TK-10 = experiment: Growth inhibition of TK10 cells; format: functional; conditions: Homo sapiens
EKVX = experiment: Growth inhibition in EKVX cells; format: functional; conditions: Homo sapiens
HOP-62 = experiment: Growth inhibition in HOP62 cells; format: functional; conditions: Homo sapiens
A498 = experiment: Growth inhibition in A498 cells; format: functional; conditions: Homo sapiens
HCT-15 = experiment: Growth inhibition in HCT15 cells; format: functional; conditions: Homo sapiens
[18] = Growth inhibition of H292 cells by SRB assay; format: functional, cell-based; conditions: Homo sapiens, NCI-H292; outline: as §1
[19] = Growth inhibition of H292 cells by SRB assay in presence of dipyridamole; format: functional, cell-based; conditions: Homo sapiens, NCI-H292; outline: as §2
NCI/ADR-RES = experiment: Growth inhibition of NCI/ADR-RES cells; format: functional; conditions: Homo sapiens
CCRF-CEM [20] = experiment: Ratio of growth inhibition of dCK deficient CEM cells by drug to 2'-2'-difluorodeoxycytidine; format: functional, Homo sapiens
ACHN = experiment: Growth inhibition in ACHN cells; format: functional; conditions: Homo sapiens
UO-31 = experiment: Growth inhibition of UO31 cells; format: functional; conditions: Homo sapiens
MOLT-4 = experiment: Growth inhibition of MOLT4 cells; format: functional; conditions: Homo sapiens
A2780 [21] = experiment: Growth inhibition of A2780 cells by SRB assay; format: functional, cell-based; conditions: Homo sapiens; outline: as §1
LOX IMVI = experiment: Growth inhibition of LOX IMVI cells; format: functional; conditions: Homo sapiens
A549 [22] = experiment: Growth inhibition of A549 cells by SRB assay in presence of dipyridamole; format: functional, cell-based; conditions: Homo sapiens; outline: as §2
[23] = Ratio of growth inhibition of AG6000 cells by drug to 2'-2'-difluorodeoxycytidine; format: functional, Homo sapiens
CCRF-CEM [24] = experiment: Growth inhibition of CEM cells by MTT assay in presence of dipyridamole; conditions: Homo sapiens
SW1573 [25] = experiment: Growth inhibition of SW1573 cells by SRB assay; format: functional, cell-based; conditions: Homo sapiens
Outline: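 SW1573 NSCLC cells grown in DMEM with 10% FCS and 20 mM HEPES at 37 °C, 5% CO2. Seeded at 5000 cells/well and exposed to a range of drug concentrations for 72 h, then SRB assay. OD read at 540 or 492 nm. Relative growth = (ODtreated − ODzero)/(ODcontrol − ODzero) × 100%, with ODzero taken at drug addition.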

NCI-H460 [26] = experiment: Growth inhibition of H460 cells by SRB assay; format: functional, cell-based; conditions: Homo sapiens; outline: as §1
A2780 [27] = experiment: Growth inhibition of A2780 cells by SRB assay in presence of dipyridamole; format: functional, cell-based; conditions: Homo sapiens; outline: as §2
NCI-H23 = experiment: Growth inhibition of NCI-H23 cells; format: functional; conditions: Homo sapiens
IGROV-1 = experiment: Growth inhibition in IGROV1 cells; format: functional; conditions: Homo sapiens
NCI-H226 = experiment: Growth inhibition of NCI-H226 cells; format: functional; conditions: Homo sapiens

CN(CCCCCl)P(=O)(OCc1ccc([N+](=O)[O-])o1)OC[C@H]1O[C@@H](n2ccc(N)nc2=O)C(F)(F)[C@@H]1O (some centres undefined)
GI50 (M14): 0.054 µM
GI50 (NCI-H522): 15 µM
GI50 (NCI-H322M): 3.5 µM
GI50 (SK-MEL-28): 20 µM
GI50 (786-0): 0.062 µM
GI50 (OVCAR-8): 0.11 µM
GI50 (A549 [1]): 0.73 µM
Ratio IC50 [2]: 2.8
IC50 (CCRF-CEM [3]): 17 µM
GI50 (MDA-MB-435): 0.47 µM
GI50 (HCT-116): 1.1 µM
GI50 (NCI-H460 [4]): 0.3 µM
Ratio IC50 (CCRF-CEM [5]): 15
GI50 (PC-3): 1.8 µM
GI50 (MCF7): 0.45 µM
IC50 (A549 [6]): 0.079 µM
IC50 [7]: 5 µM
GI50 (MDA-MB-231): 25 µM
GI50 (SNB-75): 13 µM
GI50 (SF-539): 0.042 µM
GI50 (KM12): 15 µM
GI50 (OVCAR-3): 3.2 µM
GI50 (CAKI-1): 0.22 µM
IC50 (NCI-H460 [8]): > 0.5 µM
GI50 (U-251): 0.78 µM
GI50 (SNB-19): 0.26 µM
GI50 (HT-29): 30 µM
IC50 (CCRF-CEM [9]): 13 µM
GI50 (SF-268): 0.26 µM
GI50 (BT-549): 1.6 µM
IC50 (SW1573 [10]): > 0.5 µM
GI50 (DU-145): 0.19 µM
Ratio IC50 (A549 [11]): 5.6
GI50 (COLO 205): 7.5 µM
Ratio IC50 (A2780 [12]): 5.3
GI50 (UACC-62): 1.1 µM
GI50 (SK-MEL-5): 3.2 µM
IC50 [13]: 6 µM
GI50 (SN12C): 0.49 µM
GI50 (SK-MEL-2): 80 µM
GI50 (SK-OV-3): 2.2 µM
GI50 (SF-295): 0.88 µM
GI50 (HOP-92): 0.15 µM
GI50 (OVCAR-5): 1.9 µM
Ratio IC50 (SW1573 [14]): 5.8
GI50 (UACC-257): 17 µM
GI50 [15]: 46 µM
Ratio IC50 (NCI-H460 [16]): 7.7
GI50 (K562): 13 µM
IC50 (CCRF-CEM [17]): 2 µM
GI50 (SW-620): 38 µM
GI50 (TK-10): 1.5 µM
GI50 (EKVX): 2.5 µM
GI50 (HOP-62): 0.5 µM
GI50 (A498): 5.8 µM
GI50 (HCT-15): 54 µM
IC50 [18]: 0.037 µM
IC50 [19]: 0.33 µM
GI50 (NCI/ADR-RES): 0.23 µM
Ratio IC50 (CCRF-CEM [20]): 0.26
GI50 (ACHN): 0.038 µM
GI50 (UO-31): 0.4 µM
GI50 (MOLT-4): 0.77 µM
IC50 (A2780 [21]): 0.008 µM
GI50 (LOX IMVI): 0.76 µM
IC50 (A549 [22]): > 0.5 µM
Ratio IC50 [23]: 0.25
IC50 (CCRF-CEM [24]): 4 µM
IC50 (SW1573 [25]): 0.092 µM
IC50 (NCI-H460 [26]): 0.077 µM
IC50 (A2780 [27]): 0.4 µM
GI50 (NCI-H23): 0.074 µM
GI50 (IGROV-1): 14 µM
GI50 (NCI-H226): 16 µM
